Data on six compounds can be found in ChEMBL document CHEMBL1955718, “Discovery of new orally effective analgesic and anti-inflammatory hybrid furoxanyl N-acylhydrazone derivatives” (Bioorg Med Chem, 2012).

The test system of series [1] is Rattus norvegicus. Briefly: Antiinflammatory activity in albino rat assessed as inhibition of carrageenan-induced paw edema at 100 umol/kg, po administered 1 hr before carrageenan challenge measured after 3 hrs by plethysmometric analysis relative to control. In kind it is functional. Put shortly:
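Albino rats of both sexes (150–200 g) were dosed orally as a suspension in 1% Tween 80 in saline, with vehicle controls. After 1 h, 0.1 mL 1% carrageenan or saline was injected subplantar. Paw volume was read by glass plethysmometer at 3 h. Edema = carrageenan-paw minus saline-paw volume; % inhibition vs vehicle; Student t-test.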

Series [2] has as its system Mus musculus. Briefly: Analgesic activity in albino mouse assessed as inhibition of acetic acid-induced abdominal constriction at 100 umol/kg, po administered 1 hr before acetic acid challenge measured after 60 mins relative to control. In kind it is functional. To be noted: Abdomen. Put shortly:
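Albino mice of both sexes (18–23 g) were dosed orally as a suspension in 5% arabic gum in saline, with vehicle controls. After 1 h they received 0.6% acetic acid ip (0.1 mL/10 g). Constrictions were counted for 20 min starting 10 min after injection. Data are % inhibition vs vehicle, mean ± SEM, Student t-test.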

The target of series [3] is T1, Prostaglandin G/H synthase 1 (Ovis aries) (UniProt P05979).
T1 sequence (whole entry): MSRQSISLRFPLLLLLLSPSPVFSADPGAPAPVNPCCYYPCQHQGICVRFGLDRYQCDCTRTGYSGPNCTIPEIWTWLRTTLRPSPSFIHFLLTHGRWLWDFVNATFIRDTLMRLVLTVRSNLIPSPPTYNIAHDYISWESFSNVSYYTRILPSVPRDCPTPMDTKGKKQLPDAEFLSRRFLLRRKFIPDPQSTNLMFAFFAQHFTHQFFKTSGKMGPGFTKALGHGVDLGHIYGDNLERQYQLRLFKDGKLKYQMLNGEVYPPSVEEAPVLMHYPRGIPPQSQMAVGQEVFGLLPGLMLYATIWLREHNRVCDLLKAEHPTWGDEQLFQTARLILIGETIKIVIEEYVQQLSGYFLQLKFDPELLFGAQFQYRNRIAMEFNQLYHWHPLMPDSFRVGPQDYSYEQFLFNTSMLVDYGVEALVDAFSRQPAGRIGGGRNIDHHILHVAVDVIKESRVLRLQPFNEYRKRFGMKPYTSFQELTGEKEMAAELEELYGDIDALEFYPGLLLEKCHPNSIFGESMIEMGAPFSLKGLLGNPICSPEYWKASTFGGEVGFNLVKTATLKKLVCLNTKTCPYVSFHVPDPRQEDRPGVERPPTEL
To be noted: 0.1 uM.

A short description of series [4]: Inhibition of soybean lipoxygenase using arachidonic acid as substrate. Set-up: species or system Glycine max. Put shortly:
(§1)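 Soybean 15-lipoxygenase kit assay, arachidonic acid substrate, H2O2 as lipoxygenating agent in 0.1 M Tris-HCl pH 7.4. Single-point screen at 50 µM. IC50 found by varying concentration over 10–100 µM. Quercetin at 4 µM as positive control; duplicate means; Student t-test.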

In series [5] the test system is HT-29. The series can be described thus: Inhibition of NF-kappaB activation expressed in human HT-29 cells assessed as inhibition of TNFalpha-stimulated IL8 release at 400 uM after 24 hrs by flow cytometric analysis relative to control. In kind it is cell-based. Put shortly:
(§2)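 Reporter HT-29-NF-κB-hrGFP cells pretreated 2 h with compound (DMSO <0.5%) at the highest concentration with 100% survival, then stimulated with TNF-α (3 ng/mL final) for 18–24 h at 37 °C. IL-8 in clarified supernatant measured by flow cytometric bead assay (500 events). Expressed as % of TNF-α/DMSO control ± SD; thalidomide as reference.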

A short description of series [6]: Induction of NO release in 0.1 M Tris-HCl and 0.1 mM DTPA at pH 7.4 measured for 20 mins in presence of cysteine. The format is physicochemical. Conditions: buffer, pH 7.4, 20 min. A digest of the protocol:
(§3)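 Electrochemical NO detection with an ISO-NOP sensor. Compounds in DMSO added to 0.1 M Tris-HCl, 0.1 mM DTPA at pH 7.4 or 8.3. Cysteine (300 or 100 µM) added and NO recorded for 20 min at 25 or 37 °C; compound:Cys ratio 1:1 at 25 °C, with 3:1 and 37 °C runs also made.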

For series [7], the system named is Glycine max. Briefly: Inhibition of soybean lipoxygenase using arachidonic acid as substrate at 50 uM. Put shortly:
as §1

The subject of series [8] is Salmonella typhimurium. The series can be described thus: Induction of mutagenesis in Salmonella Typhimurium TA98 assessed as number of revertants at 3.1 to 250 ug/plate in absence of mouse liver S9 fraction. The format is toxicity, organism-based. To be noted: salmonella enterica subsp. enterica serovar typhimurium. A digest of the protocol: (§4)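 S. typhimurium TA98, plate incorporation on minimal glucose (Vogel-Bonner) agar. Compounds were in DMSO, dosed in triplicate with a top non-toxic dose of 250 or 350 µg/plate. Runs were without S9 (positive control 4-nitro-o-phenylenediamine, 20 µg/plate) or with 500 µL Aroclor-induced mouse liver S9 (positive control 2-aminofluorene, 10 µg/plate), plus a DMSO control. Revertants were counted manually; mutagenic means ≥2-fold spontaneous revertants at two consecutive doses.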

A short description of series [9]: Induction of NO release in 0.1 M Tris-HCl and 0.1 mM DTPA at pH 8.3 measured for 20 mins in presence of cysteine. Conditions: buffer, pH 8.3, 20 min. In kind it is physicochemical. A digest of the protocol: as §3
A short description of series [10]: Cytotoxicity against mouse […] cells after 48 hrs by MTT assay. The format is cell-based. Put shortly: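 J774 macrophages in DMEM (4 mM L-glutamine, 10% heat-inactivated FBS) were seeded at 1 × 10^5 cells/well and grown for 48 h at 37 °C, 5% CO2. They were then exposed to compounds at 25–400 µM for 48 h. MTT (0.1 mg/mL final) was added for 3 h, formazan was dissolved in DMSO/glycine buffer pH 10.5, and absorbance was read at 560 nm to give an IC50.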
In general terms: Tetrazolium assays rely on reduction of a dye to a coloured formazan, in cell work by metabolically active cells.

Series [11] has as its system HT-29. Briefly: Pro-inflammatory activity in NFkappaB-GFP transfected human HT-29 cells at 25 to 400 uM after 24 hrs by propidium iodide staining-based flow cytometric analysis. The format is ADME, cell-based. To be noted: ht-29, 24 h. Put shortly:
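Reporter HT-29-NF-κB-hrGFP cells given compound alone, without TNF-α, for 18–24 h at 37 °C after the same 2 h pre-incubation. GFP-positive live (propidium iodide-excluding) cells counted by flow cytometry; IL-8 in supernatant measured by bead-based flow cytometry.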
(Flow cytometry measures light scatter and fluorescence of single cells or particles in a stream.)

For series [12], the system named is Salmonella typhimurium. Briefly: Induction of mutagenesis in Salmonella Typhimurium TA98 assessed as number of revertants at 3.1 to 250 ug/plate in presence of mouse liver S9 fraction. The format is toxicity, organism-based. Conditions: salmonella enterica subsp. enterica serovar typhimurium. Put shortly: as §4
Series [13] in a line: Cytotoxicity against human HT-29 cells expressing NF-kappaB-hrGFP assessed as highest non-cytotoxic dose for 100% cell survival after 24 hrs by MTT assay. The format is cell-based. To be noted: read-out: Activity. A digest of the protocol: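 HT-29 cells stably carrying pNF-κB-hrGFP, seeded at 0.5 × 10^6/mL in DMEM with 10% FBS, grown 24 h at 37 °C, 5% CO2. Compounds added in DMSO (<0.5% v/v final) at 12.5–400 µM for 24 h. Viability by MTT reduction (2 h), formazan dissolved in DMSO/glycine buffer, read at 560 nm.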

Series [14] relates to HT-29. Briefly: Inhibition of TNFalpha-induced NF-kappaB activation expressed in human HT-29 cells coexpressing hrGFP at 400 uM after 24 hrs by propidium iodide staining-based flow cytometric analysis relative to control. The format is cell-based. A digest of the protocol:
(§5)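 HT-29 cells stably expressing NF-κB-driven hrGFP given compound (DMSO <0.5%) for 2 h at the maximum non-cytotoxic concentration, then TNF-α at 3 ng/mL final for 18–24 h. Cells trypsinised and stained with propidium iodide; 5000 events gated on FSC/SSC. The %GFP-positive among PI-excluding live cells is normalised to TNF-α/DMSO control, ± SD.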

The subject of series [15] is HT-29. Briefly: Inhibition of TNF-alpha-induced NFkappaB activation expressed in human HT-29 cells coexpressing hrGFP at 25 uM after 24 hrs by propidium iodide staining-based flow cytometric analysis relative to control. The format is cell-based. Put shortly:
as §5

The subject of series [16] is HT-29. Briefly: Inhibition of NF-kappaB activation expressed in human HT-29 cells assessed as inhibition of TNFalpha-stimulated IL8 release at 25 uM after 24 hrs by flow cytometric analysis relative to control. In kind it is cell-based. Put shortly:
as §2

In series [17] the test system is Glycine max. The series can be described thus: Inhibition of soybean lipoxygenase using arachidonic acid as substrate at 4 uM. Put shortly: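 Soybean lipoxygenase-15 screening kit with arachidonic acid as substrate and H2O2 as lipoxygenating agent in 0.1 M Tris-HCl, pH 7.4. Values are % inhibition, means of duplicate determinations, Student t-test.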
Series [18] has as its system HT-29. The series can be described thus: Inhibition of NF-kappaB activation expressed in human HT-29 cells assessed as inhibition of TNFalpha-stimulated IL8 release at 100 uM after 24 hrs by flow cytometric analysis relative to control. In kind it is cell-based. A digest of the protocol:
as §2

In series [19] the test system is HT-29. The series can be described thus: Inhibition of NF-kappaB activation expressed in human HT-29 cells assessed as inhibition of TNFalpha-stimulated IL8 release at 200 uM after 24 hrs by flow cytometric analysis relative to control. In kind it is cell-based. Put shortly: as §2
In series [20] the test system is HT-29. The series can be described thus: Inhibition of TNFalpha-induced NF-kappaB activation expressed in human HT-29 cells coexpressing hrGFP at 200 uM after 24 hrs by propidium iodide staining-based flow cytometric analysis relative to control. The format is cell-based. A digest of the protocol: as §5
Series [21] concerns HT-29. Briefly: Inhibition of TNFalpha-induced NF-kappaB activation expressed in human HT-29 cells coexpressing hrGFP at 100 uM after 24 hrs by propidium iodide staining-based flow cytometric analysis relative to control. In kind it is cell-based. A digest of the protocol:
as §5

The subject of series [22] is HT-29. Briefly: Inhibition of NF-kappaB activation expressed in human HT-29 cells assessed as inhibition of TNFalpha-stimulated IL8 release at 20 uM after 24 hrs by flow cytometric analysis relative to control. In kind it is cell-based. Put shortly: as §2
The test system of series [23] is HT-29. Briefly: Inhibition of TNF-alpha-induced NFkappaB activation expressed in human HT-29 cells coexpressing hrGFP at 20 uM after 24 hrs by propidium iodide staining-based flow cytometric analysis relative to control. The format is cell-based. Put shortly:
as §5

What is called inhibition in vivo is the change of the read-out against control, counted positive when it falls. The inhibition is the change of the read-out against control, counted positive when it falls. With `COc1ccc2c(c1)c(CC(=O)O)c(C)n2C(=O)c1ccc(Cl)cc1` [INDOMETHACIN], the inhibition in vivo at 100 µmol/kg was 61% in [1] and 44% in series [2]. The inhibition in series [3] worked out at 49.7%.
One may read the IC50 as the concentration at which inhibition is half-maximal. As for `Cc1c(C(=O)N/N=C/c2ccc(C(=O)O)cc2)no[n+]1[O-]`, the inhibition in vivo at 100 µmol/kg in series [1] amounted to 16%; in [2], 0%. The IC50 in [4] is 35 µM; in series [10] it was above 400 µM. Besides, the inhibition in series [5] stood at 53%; in [7], 74%. Moreover, the Activity in [6] is 1.04 nM/min; in series [8], “Non-toxic”; in [9] it was 0.19 nM/min; in [11] it was “Non-toxic”; in series [12], “Non-toxic”. The MNTC at 24 h in [13] is 400 µM. In series [14], the NF-kappaB activity (GFP-positive cells), % of TNF-alpha control came to 125%.
Turning to `O=C(N/N=C/c1c(-c2ccccc2)no[n+]1[O-])c1cccnc1`, the inhibition in series [15] turned out to be 114%; in [7], 14%; in series [16], 138%. In addition, the figures for the half-inhibitory concentration (IC50) in [4] and in series [10] were above 100 µM and 195 µM, respectively. For the same compound, the Activity result in [11] is listed as “Non-toxic”. The MNTC at 24 h in [13] turned out to be 25 µM.
As to `O=c1c(O)c(-c2ccc(O)c(O)c2)oc2cc(O)cc(O)c12`, the inhibition in series [17] was 35%.
With `O=C1CCC(N2C(=O)c3ccccc3C2=O)C(=O)N1` (stereo not drawn) [THALIDOMIDE], the inhibition in [18] was 63%; in series [19] it was 77%; in series [5], 57%; in series [20], 114%. For the same compound, in series [10], the IC50 is above 400 µM. The Activity result in series [11] is “Non-toxic”. Further, the MNTC at 24 h in [13] worked out at 100 µM. For the same compound, in series [14], the NF-kappaB activity (GFP-positive cells), % of TNF-alpha control was found to be 116%. In [21], the NF-kappaB activity (% of TNF-alpha control) turned out to be 126%.
As to `O=S(=O)(c1ccccc1)c1no[n+]([O-])c1S(=O)(=O)c1ccccc1`, the figures for the Activity in [6] and in [11] were 3700 nM/min and “Non-toxic”, respectively. Besides, the inhibition in series [22] and in series [23] was 6% in each case. Moreover, the MNTC at 24 h in [13] was 20 µM.
